“Also recorded” adds a separate entry of the source.
Test: Phase 1 safety monitoring of PX-866 with docetaxel
Format: in vivo, human
Summary of the method: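 Open-label dose escalation in cohorts of 6–9 patients at 4, 6 or 8 mg oral daily test compound plus docetaxel 75 mg m−2 IV every 21 days, with dexamethasone premedication. All patients receiving ≥1 dose had vital signs, labs and exams; AEs were graded by NCI CTCAE v4.02. DLTs included related grade ≥3 events, febrile grade 3/4 neutropenia, platelets <25 000 per μl and ANC <500 per μl for >7 days.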

[1] = PX-866 with docetaxel, 43 patients
[2] = Total, all PX-866 doses + docetaxel, N=43

C=CCN(/C=C1/C(=O)O[C@H](COC)[C@@]2(C)C1=C(O)C(=O)C1=C2[C@H](OC(C)=O)C[C@]2(C)C(=O)CC[C@@H]12)CC=C [PX-866]
Treatment-emergent AEs, frequency by severity: Grade 2 (PX-866 6 mg + docetaxel, N=10): 30 (41) N (%)
Treatment-emergent AEs, frequency by severity: Grade 3 (PX-866 6 mg + docetaxel, N=10): 5 (7) N (%)
Treatment-emergent AEs, frequency by severity: Grade 4 (PX-866 6 mg + docetaxel, N=10): 3 (4) N (%)
Treatment-emergent AEs, frequency by severity: Grade 5 (PX-866 6 mg + docetaxel, N=10): 0 (0) N (%)
Treatment-emergent AE: Alopecia (PX-866 8 mg + docetaxel, N=23): 4 (17) N (%)
Treatment-emergent AE: Anaemia (PX-866 8 mg + docetaxel, N=23): 9 (39) N (%)
Treatment-emergent AE: Arthralgia (PX-866 8 mg + docetaxel, N=23): 5 (22) N (%)
Treatment-emergent AE: Asthenia (PX-866 8 mg + docetaxel, N=23): 6 (26) N (%)
Treatment-emergent AE: Bone pain (PX-866 8 mg + docetaxel, N=23): 5 (22) N (%)
Treatment-emergent AE: Constipation (PX-866 8 mg + docetaxel, N=23): 8 (35) N (%)
Treatment-emergent AE: Cough (PX-866 8 mg + docetaxel, N=23): 3 (13) N (%)
Treatment-emergent AE: Decreased appetite (PX-866 8 mg + docetaxel, N=23): 10 (44) N (%)
Treatment-emergent AE: Dehydration (PX-866 8 mg + docetaxel, N=23): 11 (48) N (%)
Treatment-emergent AE: Diarrhoea (PX-866 8 mg + docetaxel, N=23): 18 (78) N (%)
Treatment-emergent AE: Dizziness (PX-866 8 mg + docetaxel, N=23): 4 (17) N (%)
Treatment-emergent AE: Dysgeusia (PX-866 8 mg + docetaxel, N=23): 3 (13) N (%)
Treatment-emergent AE: Epistaxis (PX-866 8 mg + docetaxel, N=23): 4 (17) N (%)
Treatment-emergent AE: Fatigue (PX-866 8 mg + docetaxel, N=23): 13 (57) N (%)
Treatment-emergent AE: Hypokalemia (PX-866 8 mg + docetaxel, N=23): 6 (26) N (%)
Treatment-emergent AE: Nausea (PX-866 8 mg + docetaxel, N=23): 16 (70) N (%)
Treatment-emergent AE: Neutropenia (PX-866 8 mg + docetaxel, N=23): 6 (26) N (%)
Treatment-emergent AE: Oedema peripheral (PX-866 8 mg + docetaxel, N=23): 7 (30) N (%)
Treatment-emergent AE: Oropharyngeal pain (PX-866 8 mg + docetaxel, N=23): 5 (22) N (%)
Treatment-emergent AE: Pyrexia (PX-866 8 mg + docetaxel, N=23): 6 (26) N (%)
Treatment-emergent AE: Stomatitis (PX-866 8 mg + docetaxel, N=23): 4 (17) N (%)
Treatment-emergent AE: Vomiting (PX-866 8 mg + docetaxel, N=23): 14 (61) N (%)
Treatment-emergent AEs, frequency by severity: Grade 1 (PX-866 8 mg + docetaxel, N=23): 84 (50) N (%)
Treatment-emergent AEs, frequency by severity: Grade 2 (PX-866 8 mg + docetaxel, N=23): 62 (37) N (%)
Treatment-emergent AEs, frequency by severity: Grade 3 (PX-866 8 mg + docetaxel, N=23): 15 (9) N (%)
Treatment-emergent AEs, frequency by severity: Grade 4 (PX-866 8 mg + docetaxel, N=23): 8 (5) N (%)
Treatment-emergent AEs, frequency by severity: Grade 5 (PX-866 8 mg + docetaxel, N=23): 0 (0) N (%)
dose-limiting toxicities (PX-866 4, 6, 8 mg daily with docetaxel 75 mg m^−2): No dose-limiting toxicities; also recorded: No DLTs
tolerability (PX-866 and docetaxel): well tolerated
gastrointestinal disorders, PX-866-related [1]: 83.7%
study drug-related diarrhoea, patients [1]: 76.7%
Grade 3/4 AE related to PX-866: diarrhoea (PX-866 with docetaxel, N=43): 3 N
Grade 3/4 AE related to PX-866: nausea (PX-866 with docetaxel, N=43): 2 N
SAEs considered related to study treatment (PX-866 with docetaxel, N=43): 17
patients who experienced serious AEs (PX-866 with docetaxel, N=43): Twenty
treatment-emergent AE neutropenia (PX-866 with docetaxel, N=43): 40%
treatment-emergent AE peripheral oedema (PX-866 with docetaxel, N=43): 40%
treatment-emergent AE vomiting (PX-866 with docetaxel, N=43): 51%
Treatment-emergent AE: Alopecia [2]: 12 (28) N (%)
Treatment-emergent AE: Anaemia [2]: 13 (30) N (%)
Treatment-emergent AE: Arthralgia [2]: 7 (16) N (%)
Treatment-emergent AE: Asthenia [2]: 11 (26) N (%)
Treatment-emergent AE: Bone pain [2]: 9 (21) N (%)
Treatment-emergent AE: Constipation [2]: 13 (30) N (%)
Treatment-emergent AE: Cough [2]: 10 (23) N (%)
Treatment-emergent AE: Decreased appetite [2]: 15 (35) N (%)
Treatment-emergent AE: Dehydration [2]: 15 (35) N (%)
Treatment-emergent AE: Diarrhoea [2]: 33 (77) N (%)
Treatment-emergent AE: Dizziness [2]: 7 (16) N (%)
Treatment-emergent AE: Dysgeusia [2]: 8 (19) N (%)
Treatment-emergent AE: Epistaxis [2]: 7 (16) N (%)
Treatment-emergent AE: Fatigue [2]: 26 (61) N (%)
Treatment-emergent AE: Hypokalemia [2]: 9 (21) N (%)
Treatment-emergent AE: Nausea [2]: 25 (58) N (%)
Treatment-emergent AE: Neutropenia [2]: 17 (40) N (%)
Treatment-emergent AE: Oedema peripheral [2]: 17 (40) N (%)
Treatment-emergent AE: Oropharyngeal pain [2]: 7 (16) N (%)
Treatment-emergent AE: Pyrexia [2]: 11 (26) N (%)
Treatment-emergent AE: Stomatitis [2]: 9 (21) N (%)
Treatment-emergent AE: Vomiting [2]: 22 (51) N (%)
Treatment-emergent AEs, frequency by severity: Grade 1 [2]: 152 (51) N (%)
Treatment-emergent AEs, frequency by severity: Grade 2 [2]: 102 (34) N (%)
Treatment-emergent AEs, frequency by severity: Grade 3 [2]: 28 (9) N (%)
Treatment-emergent AEs, frequency by severity: Grade 4 [2]: 18 (6) N (%)
Treatment-emergent AEs, frequency by severity: Grade 5 [2]: 0 (0) N (%)
RP2D of PX-866 in combination (daily, with docetaxel 75 mg m^−2 IV every 21 days): 8 mg
deaths on study (two after progressive disease, one pneumonia unrelated to either study drug): three

— publication PMC3778312 (British Journal of Cancer, 2013)
